Experimental data as given in ChEMBL document CHEMBL1955726, “Novel Rho kinase inhibitors with anti-inflammatory and vasodilatory activities” (J Pharmacol Exp Ther, 2007).
pIC50: −log10 of the molar value. Active and inactive are the calls of the source. The rule behind the calls is not given here.

Assays:
[1] = target: Rho-associated protein kinase 2 (Homo sapiens, UniProt O75116); test: Inhibition of human ROCK2
[2] = tested on: primary macrophages (Homo sapiens); test: Antiinflammatory activity in human primary monocyte-derived macrophages assessed as inhibition of LPS-induced IL-6 mRNA expression at 10 uM treated 30 mins before LPS stimulation measured after 18 hrs by Northern blotting
[3] = target: Rho-associated protein kinase 1 (Homo sapiens, UniProt Q13464); test: Inhibition of human recombinant N-terminal his-tagged ROCK1 (3-543) expressed in baculovirus infected Sf9 cells using Biotin-Ahx-AKRRLSSLRA-CONH2 substrate and [gamma-33P]ATP after 90 mins by scintillation proximity assay
Sequence of Rho-associated protein kinase 1 (Q13464 whole entry): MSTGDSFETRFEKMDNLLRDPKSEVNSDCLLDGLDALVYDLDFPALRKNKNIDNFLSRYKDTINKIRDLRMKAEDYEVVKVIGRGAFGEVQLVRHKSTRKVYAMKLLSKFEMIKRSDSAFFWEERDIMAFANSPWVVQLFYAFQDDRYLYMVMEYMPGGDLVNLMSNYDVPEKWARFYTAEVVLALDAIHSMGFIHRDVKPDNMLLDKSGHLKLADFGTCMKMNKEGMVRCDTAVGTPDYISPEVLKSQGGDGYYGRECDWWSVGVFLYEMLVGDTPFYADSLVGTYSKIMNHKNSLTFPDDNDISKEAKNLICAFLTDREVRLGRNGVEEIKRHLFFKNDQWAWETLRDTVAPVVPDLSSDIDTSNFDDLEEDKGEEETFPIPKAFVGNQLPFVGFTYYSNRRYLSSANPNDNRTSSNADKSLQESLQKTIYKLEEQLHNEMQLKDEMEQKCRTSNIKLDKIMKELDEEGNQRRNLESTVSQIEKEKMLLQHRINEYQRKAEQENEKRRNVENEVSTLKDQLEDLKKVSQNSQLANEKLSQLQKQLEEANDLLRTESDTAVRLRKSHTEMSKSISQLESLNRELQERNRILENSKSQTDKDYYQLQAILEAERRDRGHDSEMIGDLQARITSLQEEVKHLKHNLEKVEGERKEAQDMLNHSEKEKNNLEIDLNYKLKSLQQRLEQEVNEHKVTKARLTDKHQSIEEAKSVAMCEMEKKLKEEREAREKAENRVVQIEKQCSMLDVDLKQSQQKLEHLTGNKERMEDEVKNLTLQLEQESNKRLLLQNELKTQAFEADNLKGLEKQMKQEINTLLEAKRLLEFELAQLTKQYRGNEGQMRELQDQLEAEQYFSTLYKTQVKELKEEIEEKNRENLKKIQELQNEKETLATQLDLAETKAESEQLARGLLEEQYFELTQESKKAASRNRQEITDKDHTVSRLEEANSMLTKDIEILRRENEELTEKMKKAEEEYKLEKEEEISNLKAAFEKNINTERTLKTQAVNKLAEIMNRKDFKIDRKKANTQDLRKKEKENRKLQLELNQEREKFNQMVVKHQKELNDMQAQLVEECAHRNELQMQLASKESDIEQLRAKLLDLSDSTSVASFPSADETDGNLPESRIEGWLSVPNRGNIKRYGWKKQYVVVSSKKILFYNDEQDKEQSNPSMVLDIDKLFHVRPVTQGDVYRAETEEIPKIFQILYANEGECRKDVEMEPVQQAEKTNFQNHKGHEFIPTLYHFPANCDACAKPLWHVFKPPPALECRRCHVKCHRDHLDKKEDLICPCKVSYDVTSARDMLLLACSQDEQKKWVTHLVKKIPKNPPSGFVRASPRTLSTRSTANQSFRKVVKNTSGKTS

[4] = target: RAC-alpha serine/threonine-protein kinase (Homo sapiens, UniProt P31749); test: Inhibition of AKT1
Sequence of RAC-alpha serine/threonine-protein kinase (P31749 whole entry): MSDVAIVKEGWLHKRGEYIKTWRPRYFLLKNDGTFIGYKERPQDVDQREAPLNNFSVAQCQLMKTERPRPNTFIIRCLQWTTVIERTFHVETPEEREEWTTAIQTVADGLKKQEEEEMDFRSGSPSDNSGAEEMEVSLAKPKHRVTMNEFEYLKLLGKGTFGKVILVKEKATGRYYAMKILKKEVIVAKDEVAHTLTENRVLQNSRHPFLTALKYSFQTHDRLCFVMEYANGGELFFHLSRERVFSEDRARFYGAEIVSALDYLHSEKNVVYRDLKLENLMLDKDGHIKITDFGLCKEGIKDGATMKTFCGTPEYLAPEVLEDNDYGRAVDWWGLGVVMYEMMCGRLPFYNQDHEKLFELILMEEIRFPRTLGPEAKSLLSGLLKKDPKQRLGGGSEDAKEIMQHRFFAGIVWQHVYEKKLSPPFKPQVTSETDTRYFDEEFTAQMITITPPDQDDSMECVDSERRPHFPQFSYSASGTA

[5] = target: Ribosomal protein S6 kinase alpha-1 (Homo sapiens, UniProt Q15418); test: Inhibition of RSK1
Sequence of Ribosomal protein S6 kinase alpha-1 (Q15418 whole entry): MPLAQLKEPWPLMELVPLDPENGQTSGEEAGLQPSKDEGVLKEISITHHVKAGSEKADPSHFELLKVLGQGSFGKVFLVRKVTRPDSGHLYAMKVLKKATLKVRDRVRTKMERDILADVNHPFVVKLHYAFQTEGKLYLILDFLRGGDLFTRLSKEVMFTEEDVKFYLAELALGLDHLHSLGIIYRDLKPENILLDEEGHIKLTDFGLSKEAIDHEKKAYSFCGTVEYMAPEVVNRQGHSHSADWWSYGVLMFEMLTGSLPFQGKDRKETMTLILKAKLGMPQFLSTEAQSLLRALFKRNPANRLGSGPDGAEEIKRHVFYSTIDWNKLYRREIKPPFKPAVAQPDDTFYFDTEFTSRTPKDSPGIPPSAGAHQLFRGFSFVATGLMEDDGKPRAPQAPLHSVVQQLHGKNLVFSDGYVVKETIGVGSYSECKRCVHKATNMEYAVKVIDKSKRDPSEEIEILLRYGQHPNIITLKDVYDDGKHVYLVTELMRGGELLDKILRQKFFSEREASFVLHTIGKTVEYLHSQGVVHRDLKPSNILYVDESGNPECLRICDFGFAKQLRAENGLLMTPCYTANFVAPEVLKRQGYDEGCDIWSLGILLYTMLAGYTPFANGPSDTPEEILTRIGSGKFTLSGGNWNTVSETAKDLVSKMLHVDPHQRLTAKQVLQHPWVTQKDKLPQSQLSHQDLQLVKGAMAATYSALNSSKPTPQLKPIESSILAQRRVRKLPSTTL

[6] = target: RAC-gamma serine/threonine-protein kinase (Homo sapiens, UniProt Q9Y243); test: Inhibition of AKT3
Sequence of RAC-gamma serine/threonine-protein kinase (Q9Y243 whole entry): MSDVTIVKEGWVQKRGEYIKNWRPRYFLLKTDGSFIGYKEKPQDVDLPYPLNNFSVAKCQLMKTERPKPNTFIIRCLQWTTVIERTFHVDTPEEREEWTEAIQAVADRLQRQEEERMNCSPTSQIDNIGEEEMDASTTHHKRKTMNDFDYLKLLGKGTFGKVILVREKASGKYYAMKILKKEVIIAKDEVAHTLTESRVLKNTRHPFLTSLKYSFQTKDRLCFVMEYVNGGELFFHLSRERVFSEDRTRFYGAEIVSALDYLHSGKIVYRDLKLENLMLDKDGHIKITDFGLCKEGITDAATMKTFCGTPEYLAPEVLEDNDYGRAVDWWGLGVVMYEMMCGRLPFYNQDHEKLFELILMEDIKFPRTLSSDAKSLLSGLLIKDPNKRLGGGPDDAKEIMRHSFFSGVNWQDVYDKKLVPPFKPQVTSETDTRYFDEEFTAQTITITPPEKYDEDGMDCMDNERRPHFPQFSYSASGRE

[7] = target: Mitogen-activated protein kinase 10 (Homo sapiens, UniProt P53779); test: Inhibition of JNK3
Sequence of Mitogen-activated protein kinase 10 (P53779 whole entry): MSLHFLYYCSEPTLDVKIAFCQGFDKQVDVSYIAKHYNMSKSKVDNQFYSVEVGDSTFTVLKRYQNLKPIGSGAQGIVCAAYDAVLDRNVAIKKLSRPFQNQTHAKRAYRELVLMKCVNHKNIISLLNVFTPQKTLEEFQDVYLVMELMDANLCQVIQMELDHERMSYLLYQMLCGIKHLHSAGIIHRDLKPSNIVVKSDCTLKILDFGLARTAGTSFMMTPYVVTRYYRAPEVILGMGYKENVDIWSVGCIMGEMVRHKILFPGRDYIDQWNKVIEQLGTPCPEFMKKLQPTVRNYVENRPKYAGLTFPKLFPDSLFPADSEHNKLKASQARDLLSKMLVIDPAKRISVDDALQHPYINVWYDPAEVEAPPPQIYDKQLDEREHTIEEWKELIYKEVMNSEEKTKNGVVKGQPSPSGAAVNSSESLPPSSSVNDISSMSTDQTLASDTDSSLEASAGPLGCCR

[8] = target: Cyclin-dependent kinase 2 (Homo sapiens, UniProt P24941); test: Inhibition of CDK2
Rattus norvegicus [9] = test: Cardiovascular activity in spontaneously hypertensive rat assessed as increase in heart rate at 0.3 to 3 mg/kg, po; assay type: ADME, organism-based; design: dose 0.3-3 mg/kg, route oral; details: in vivo
Method in brief: (§1)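 Compound given by oral gavage: 0.3, 1 and 3 mg/kg to spontaneously hypertensive rats, and 1 mg/kg to DOCA salt-treated hypertensive rats. A vehicle group was run alongside. Heart rate and blood pressure were recorded from immediately after dosing as 10-s averages every 5 min. There were 4-6 animals per dose (5 per group in the legend), and the change was taken from each group's baseline.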

[10] = target: T1, Inhibitor of nuclear factor kappa-B kinase subunit beta (Homo sapiens, UniProt O14920); test: Inhibition of IKK2
T1 sequence (O14920 whole entry): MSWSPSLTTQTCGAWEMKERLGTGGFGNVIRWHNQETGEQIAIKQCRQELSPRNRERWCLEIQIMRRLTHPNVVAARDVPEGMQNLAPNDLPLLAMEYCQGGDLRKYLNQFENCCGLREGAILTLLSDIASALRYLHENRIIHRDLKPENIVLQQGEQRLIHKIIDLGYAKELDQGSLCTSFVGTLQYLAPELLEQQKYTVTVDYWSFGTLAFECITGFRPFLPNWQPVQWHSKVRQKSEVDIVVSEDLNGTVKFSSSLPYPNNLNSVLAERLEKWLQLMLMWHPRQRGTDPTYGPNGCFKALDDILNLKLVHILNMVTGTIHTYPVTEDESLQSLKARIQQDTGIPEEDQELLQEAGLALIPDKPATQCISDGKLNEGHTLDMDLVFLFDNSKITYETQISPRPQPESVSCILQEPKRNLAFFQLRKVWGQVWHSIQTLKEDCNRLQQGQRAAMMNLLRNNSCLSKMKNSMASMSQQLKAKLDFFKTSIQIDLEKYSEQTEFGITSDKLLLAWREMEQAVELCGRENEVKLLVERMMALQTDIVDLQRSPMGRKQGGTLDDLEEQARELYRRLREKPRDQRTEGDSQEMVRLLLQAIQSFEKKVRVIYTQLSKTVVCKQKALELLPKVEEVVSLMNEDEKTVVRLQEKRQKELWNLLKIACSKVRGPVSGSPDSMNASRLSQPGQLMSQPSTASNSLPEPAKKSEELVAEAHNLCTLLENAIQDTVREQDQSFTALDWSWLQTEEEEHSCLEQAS

[11] = target: Glycogen synthase kinase-3 alpha (Homo sapiens, UniProt P49840); test: Inhibition of GSK3alpha
Sequence of Glycogen synthase kinase-3 alpha (P49840 whole entry): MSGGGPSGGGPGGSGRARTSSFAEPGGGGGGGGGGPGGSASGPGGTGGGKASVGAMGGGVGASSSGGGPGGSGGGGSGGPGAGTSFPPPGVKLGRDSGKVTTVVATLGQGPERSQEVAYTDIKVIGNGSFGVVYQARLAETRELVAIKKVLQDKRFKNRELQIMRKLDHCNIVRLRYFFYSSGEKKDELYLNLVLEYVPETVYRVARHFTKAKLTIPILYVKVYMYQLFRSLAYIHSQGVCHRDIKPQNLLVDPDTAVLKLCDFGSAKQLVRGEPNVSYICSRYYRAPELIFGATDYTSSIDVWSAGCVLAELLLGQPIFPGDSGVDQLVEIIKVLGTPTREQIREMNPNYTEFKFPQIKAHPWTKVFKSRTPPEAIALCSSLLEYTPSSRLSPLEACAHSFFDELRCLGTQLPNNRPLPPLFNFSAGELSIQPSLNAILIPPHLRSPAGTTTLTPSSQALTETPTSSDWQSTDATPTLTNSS

[12] = target: Serine/threonine-protein kinase PLK1 (Homo sapiens, UniProt P53350); test: Inhibition of PLK
Sequence of Serine/threonine-protein kinase PLK1 (P53350 whole entry): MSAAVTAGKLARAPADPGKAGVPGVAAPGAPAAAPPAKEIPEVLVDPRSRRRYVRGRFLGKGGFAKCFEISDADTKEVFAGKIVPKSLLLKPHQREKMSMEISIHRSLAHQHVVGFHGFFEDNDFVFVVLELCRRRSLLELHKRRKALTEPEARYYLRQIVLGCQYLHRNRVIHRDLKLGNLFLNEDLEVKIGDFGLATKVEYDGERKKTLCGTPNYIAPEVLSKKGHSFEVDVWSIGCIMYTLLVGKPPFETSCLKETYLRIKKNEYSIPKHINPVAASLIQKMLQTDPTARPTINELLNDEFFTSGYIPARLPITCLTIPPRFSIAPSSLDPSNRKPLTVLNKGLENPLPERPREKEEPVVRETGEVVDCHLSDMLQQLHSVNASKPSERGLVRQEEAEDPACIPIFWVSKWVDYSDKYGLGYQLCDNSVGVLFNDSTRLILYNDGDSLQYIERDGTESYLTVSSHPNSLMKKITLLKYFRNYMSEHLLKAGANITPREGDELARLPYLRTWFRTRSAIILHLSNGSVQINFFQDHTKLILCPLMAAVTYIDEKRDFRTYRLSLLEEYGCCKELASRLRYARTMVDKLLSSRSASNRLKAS

[13] = target: Ribosomal protein S6 kinase alpha-5 (Homo sapiens, UniProt O75582); test: Inhibition of MSK1
Aorta = test: Vasodilatory activity in Sprague-Dawley rat aorta assessed as reversal of KCl/phenylephrine-induced muscle contraction; assay type: functional, tissue-based
Rattus norvegicus [14] = test: Antihypertensive activity in rat assessed as reduction of DOCA salt-induced blood pressure at 1 mg/kg, po after 2 hrs; assay type: functional
[15] = target: RAC-beta serine/threonine-protein kinase (Homo sapiens, UniProt P31751); test: Inhibition of AKT2
Rattus norvegicus [16] = test: Antihypertensive activity in spontaneously hypertensive rat assessed as reduction of blood pressure at 1 mg/kg, po after 2 hrs; assay type: functional
Rattus norvegicus [17] = test: Cardiovascular activity in DOCA salt treated rat assessed as increase in heart rate at 1 mg/kg, po; assay type: ADME, organism-based; design: dose 1 mg/kg, route oral; details: in vivo; method in brief: as §1
Rattus norvegicus [18] = test: Antihypertensive activity in normotensive Sprague-Dawley rat assessed as reduction of blood pressure at 1 mg/kg, po after 2 hrs; assay type: functional

| Compound | pIC50 [1] | inhibition [2] | pIC50 [3] | pIC50 [4] | pIC50 [5] | pIC50 [6] | pIC50 [7] | pIC50 [8] | Activity (Rattus norvegicus [9]) | pIC50 [10] | pIC50 [11] | pIC50 [12] | further results |
| --- | --- | --- | --- | --- | --- | --- | --- | --- | --- | --- | --- | --- | --- |
| CCn1c(-c2nonc2N)nc2cncc(-c3ccc(CN)cc3)c21 | > 8.00 | Active | > 8.00 | – | – | – | – | – | – | – | – | – | – |
| CCn1c(-c2nonc2N)nc2cnccc21 | > 8.00 | Active | > 8.00 | – | – | – | – | – | – | – | – | – | – |
| CCn1c(-c2nonc2N)nc2cnc(Oc3cccc(NC(=O)c4ccc(OCCN5CCOCC5)cc4)c3)cc21 [GSK-269962A] | – | – | – | 6.02 | 6.88 | 5.82 | < 5.00 | 5.46 | Dose-dependent effect | < 5.00 | 5.90 | < 5.00 | pIC50 [13]: 7.31 |
| C[C@@H](N)[C@H]1CC[C@H](C(=O)Nc2ccncc2)CC1 [Y-27632] | – | – | – | – | – | – | – | – | Dose-dependent effect | – | – | – | pIC50 (Aorta): 5.85 |
| CCn1c(-c2nonc2N)nc2cncc(C(=O)N3CC[C@H](N)C3)c21 | – | – | – | 6.49 | 7.46 | 5.89 | < 5.00 | 5.15 | Dose-dependent effect | < 5.00 | 5.04 | < 5.00 | Activity (Rattus norvegicus [14]): 40 mmHg; pIC50 [15]: 5.71; Activity (Rattus norvegicus [16]): 40 mmHg; Activity (Rattus norvegicus [17]): Toxic; Activity (Rattus norvegicus [18]): 12 mmHg |
